# Test results as given in ChEMBL document CHEMBL1130379, “3-[2-(Pyrrolidin-1-yl)ethyl]indoles and 3-[3-(piperidin-1-yl)propyl]indoles: agonists for the h5-HT1D receptor with high selectivity over the h5-HT1B subtype” (J Med Chem, 1997).
# Columns and labels:
# [1] = target: Serotonin 1 receptors; 5-HT1B & 5-HT1D (Homo sapiens) (UniProt P28222+P28221); assay: Binding selectivity for 5-HT 1D/1B receptors; format: protein assay
# [2] = target: T1, 5-hydroxytryptamine receptor 1D (Homo sapiens, UniProt P28221); assay: Binding affinity by displacement to human cloned 5-hydroxytryptamine 1D receptor in CHO cells by [3H]5-HT displacement.; format: cell-based
# T1 sequence (P28221 whole entry): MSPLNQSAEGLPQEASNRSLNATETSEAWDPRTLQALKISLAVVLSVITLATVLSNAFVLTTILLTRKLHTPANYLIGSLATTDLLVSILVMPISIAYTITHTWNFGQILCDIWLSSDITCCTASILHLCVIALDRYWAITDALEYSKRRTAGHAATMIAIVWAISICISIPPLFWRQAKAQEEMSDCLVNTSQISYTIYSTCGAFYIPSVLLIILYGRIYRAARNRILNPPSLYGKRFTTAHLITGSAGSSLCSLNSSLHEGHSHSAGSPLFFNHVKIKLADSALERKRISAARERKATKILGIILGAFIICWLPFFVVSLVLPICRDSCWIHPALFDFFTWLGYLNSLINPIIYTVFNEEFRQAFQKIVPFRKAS
# Procedure, shortened: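 Cloned human 5-HT1D receptors were stably expressed in CHO cells. Compounds displaced [3H]-5-HT, used at the receptor's KD, and IC50 was read from the displacement. Values are the mean of two independent determinations, each run in triplicate.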
# [3] = target: T1, 5-hydroxytryptamine receptor 1D; assay: Measurement of agonist induced [35S]GTP-gamma-S, binding in CHO cells stably transfected with 5-hydroxytryptamine 1D receptor.; format: functional, cell-based
# Procedure, shortened: (§1)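 Agonist-induced [35S]GTPγS binding was measured in CHO cells stably transfected with human 5-HT1D receptors. The output was EC50 together with intrinsic efficacy, expressed as percent of the maximal 5-HT response.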
# [4] = Percent efficacy relative to 5-HT; format: functional; procedure, shortened: as §1
# [5] = target: 5-hydroxytryptamine receptor 1B (Homo sapiens, UniProt P28222); assay: Binding affinity to human cloned 5-hydroxytryptamine 1B receptor in CHO cells by [3H]5-HT binding displacement.; format: cell-based
# Sequence of 5-hydroxytryptamine receptor 1B (P28222 whole entry): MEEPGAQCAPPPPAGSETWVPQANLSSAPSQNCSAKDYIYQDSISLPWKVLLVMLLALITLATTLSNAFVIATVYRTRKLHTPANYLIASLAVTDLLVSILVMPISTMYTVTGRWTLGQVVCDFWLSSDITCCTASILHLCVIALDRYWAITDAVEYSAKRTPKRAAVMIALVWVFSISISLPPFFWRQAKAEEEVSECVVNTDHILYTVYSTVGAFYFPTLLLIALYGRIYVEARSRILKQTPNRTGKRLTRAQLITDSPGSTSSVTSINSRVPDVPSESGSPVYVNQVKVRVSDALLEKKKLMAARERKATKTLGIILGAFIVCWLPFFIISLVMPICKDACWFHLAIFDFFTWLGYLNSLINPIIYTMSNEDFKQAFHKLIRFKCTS
# [6] = efficacy relative to 5-HT; format: functional
# Procedure, shortened: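 Agonist-induced [35S]GTPγS binding in CHO cells stably transfected with human 5-HT1D receptors. Intrinsic efficacy is expressed as percent of the maximal 5-HT response.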
SMILES,Selectivity ratio [1],IC50 [2],EC50 [3],Efficacy [4],IC50 [5],Efficacy [6]
c1ccc(COC[C@@H]2CCN(CCc3c[nH]c4ccc(-n5cnnc5)cc34)C2)cc1,38,2.3 nM,2.1 nM,68%,88 nM,
c1cc2[nH]cc(CCN3CCCCC3)c2cc1-n1cnnc1,3,200 nM,,,568 nM,
CNS(=O)(=O)Cc1ccc2[nH]cc(CCN(C)C)c2c1,,,,,,100%
"c1ccc(CNCC2CCN(CCc3c[nH]c4ccc(-n5cnnc5)cc34)C2)cc1 (single isomer, unassigned)",31,1.6 nM,4.1 nM,102%,50 nM,
c1ccc(CNC[C@@H]2CCN(CCc3c[nH]c4ccc(-n5cnnc5)cc34)C2)cc1,94,0.5 nM,0.93 nM,100%,47 nM,
C[C@@H](NC1CCN(CCCc2c[nH]c3ccc(-n4cnnc4)cc23)CC1)c1ccccc1,100,0.35 nM,1.5 nM,96%,35 nM,
CN(Cc1ccccc1)C1CCN(CCCc2c[nH]c3ccc(-n4cnnc4)cc23)CC1,66,2.2 nM,1.6 nM,94%,145 nM,
c1cc2[nH]cc(CCN3CCCC3)c2cc1-n1cnnc1,9,3.4 nM,2.6 nM,120%,30.2 nM,
c1ccc(CO[C@@H]2CCN(CCc3c[nH]c4ccc(-n5cnnc5)cc34)C2)cc1 (stereo in doubt; 4b) [listing 1 of 2 here],23,,,81%,,
c1ccc(CO[C@@H]2CCN(CCc3c[nH]c4ccc(-n5cnnc5)cc34)C2)cc1 (stereo in doubt; 4c) [listing 1 of 2 here],12,,,84%,,
CN(C)CCc1c[nH]c2ccc(-n3cnnc3)cc12,4.7,0.3 nM,0.45 nM,117%,1.4 nM,
CN(C)CCc1c[nH]c2ccc(Cn3cncn3)cc12,,,,90%,,
OC[C@H](NC1CCN(CCCc2c[nH]c3ccc(-n4cnnc4)cc23)CC1)c1ccccc1,88,1.3 nM,1.8 nM,95%,114 nM,
CN(Cc1ccccc1)[C@@H]1CCN(CCc2c[nH]c3ccc(-n4cnnc4)cc23)C1,5.5,38 nM,,,210 nM,
c1cc2[nH]cc(CCCN3CCCCC3)c2cc1-n1cnnc1,0.6,24 nM,,,15 nM,
OC[C@H](NC1CCN(CCCc2c[nH]c3ccc(-n4cnnc4)cc23)CC1)c1ccc(F)cc1,206,0.9 nM,1.1 nM,104%,185 nM,
c1ccc(CO[C@@H]2CCN(CCc3c[nH]c4ccc(-n5cnnc5)cc34)C2)cc1 (stereo in doubt; 4b) [listing 2 of 2 here],,6.3 nM,15 nM,,146 nM,
CN(Cc1ccccc1)CC1CCN(CCCc2c[nH]c3ccc(-n4cnnc4)cc23)CC1,29,0.95 nM,0.9 nM,93%,28 nM,
O=C(c1ccc(F)cc1)C1CCN(CCn2c(=O)[nH]c3ccccc3c2=O)CC1 [KETANSERIN],25,260 nM,,,6500 nM,
c1ccc(CO[C@@H]2CCN(CCc3c[nH]c4ccc(-n5cnnc5)cc34)C2)cc1 (stereo in doubt; 4c) [listing 2 of 2 here],,23 nM,33 nM,,280 nM,
c1ccc(CNC2CCN(CCCc3c[nH]c4ccc(-n5cnnc5)cc34)CC2)cc1,26,4.8 nM,8 nM,76%,125 nM,
CN(Cc1ccccc1)C[C@@H]1CCN(CCc2c[nH]c3ccc(-n4cnnc4)cc23)C1,47,0.7 nM,1.6 nM,102%,33 nM,
